Screening data from PubChem.
Rows were chosen to be rich in hits. Some 4.8% of all compounds tested hit in one or more screens of this group.
STAT1 activator – activators of IFN-gamma induced STAT1 signaling; NIH 3T3 STAT1-luciferase reporter, luminescence; 100% = IFN-gamma alone, no compound; activation (% of control), % at 5.5 µM; hit rate 2.6% among 200,000;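 active means activation above the screen-wide mean activation plus 3 SD, cut at about 130% in these data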;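 further: raw ratio to IFN-gamma control signal so 100% means no change and 0% no light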
NF-kB neuron act – NF-kB expression increase, human neuronal cells; AID 1239; fold change at 12.5 µM; hit rate 1.6% among 190,000; NF-kB reporter expression; active compounds read high; in the data active means fold change above about 3.3
APP 5UTR inh – APP translation inhibition. SH-SY5Y APP 5'UTR-luciferase reporter, luminescence. inhibition, % at 2 µM. hit rate 0.82% among 190,000;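 active means inhibition above a set limit, derived from the sample mean plus 3 SD, cut at about 45% in these data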
FLuc stim CS – firefly luciferase counter-screen for stimulation assays | P08659 | ATPlite luciferase biochemical, luminescence, 10 min; 0 = ATP-free wells, 1 = DMSO control | activation factor at 10 µM | 200,000 tested, under 10 active;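 active means luciferase activation factor, scaled between plate controls, of at least 2 with compound at 10 µM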
Target sequence (P08659 whole entry, looked up): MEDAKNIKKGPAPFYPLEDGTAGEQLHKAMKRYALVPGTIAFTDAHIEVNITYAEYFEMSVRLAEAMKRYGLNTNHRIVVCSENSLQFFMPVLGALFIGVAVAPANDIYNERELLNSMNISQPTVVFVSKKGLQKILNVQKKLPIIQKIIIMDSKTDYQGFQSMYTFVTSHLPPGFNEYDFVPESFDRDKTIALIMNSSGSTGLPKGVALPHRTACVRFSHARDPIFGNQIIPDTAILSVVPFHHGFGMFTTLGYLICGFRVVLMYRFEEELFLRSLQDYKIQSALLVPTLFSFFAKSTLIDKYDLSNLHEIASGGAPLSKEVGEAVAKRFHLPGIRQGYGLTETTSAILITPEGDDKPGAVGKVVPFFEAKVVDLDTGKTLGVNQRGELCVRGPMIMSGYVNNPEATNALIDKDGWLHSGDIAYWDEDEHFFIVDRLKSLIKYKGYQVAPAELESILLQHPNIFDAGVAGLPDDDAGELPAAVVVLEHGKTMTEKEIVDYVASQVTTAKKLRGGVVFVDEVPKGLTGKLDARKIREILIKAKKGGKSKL
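Material: luciferase plus luciferin reagent, cell-free. Medium: PBS buffer for ATP. Also added: ATP substrate, dispensed from a 10.24 µM working solution in PBS. Doses: test compounds dosed from 2 mM stocks in 100% DMSO. Incubation: 10 min post-reagent at room temperature. Technique: light output (luminescence). Read-out basis: luminescence gain marking luciferase activators.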
APP 5'UTR act – APP 5'UTR luciferase reporter activation; hit rate 1% among 190,000; activation, % at 2 µM; SH-SY5Y APP 5'UTR luciferase reporter, luminescence; zero percent = DMSO vehicle wells;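 active means activation above a set limit, based on mean plus 3 SD of controls, cut at about 140% in these data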
FLuc inh counter – Photinus pyralis luciferase inhibition counter-screen. P08659. ATPLite firefly luciferase biochemical luminescence, 10 min. inhibition, % at 10 µM. hit rate 1.5% among 200,000;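 active means inhibition above about 50% when tested at 10 µM, limit read from the data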
An asterisk follows results filed as active; . = no result shown.

SMILES | STAT1 activator | NF-kB neuron act | APP 5UTR inh | FLuc stim CS | APP 5'UTR act | FLuc inh counter
CC(=O)c1cccc(NC(=O)C(Sc2ncnc3ccccc23)c2ccccc2)c1 (stereo not given) | 99 | 0.66 | 2 | 1 | -2 | 2
Cc1c(Cl)cccc1NC(=S)N=Nc1c(O)n(CN2CCOCC2)c2ccccc12 | 94 | 1.2 | 46* | 1.1 | -46 | -5
CC(/C=C/C(=O)c1ccc(C)cc1)=C\c1ccccc1 | 109 | 2.2 | -12 | 0.8 | 12 | 21
O=C1C=CC(=O)N1CCNc1ncc(C(F)(F)F)cc1Cl | 83 | 0.74 | 74* | 1 | -74 | -4
BrC(/C=C\c1ccccc1)=N/Nc1nc(N2CCOCC2)nc(N2CCOCC2)n1 | 89 | 0.69 | 27 | 1 | -27 | -3
CC(=O)Nc1c(C)ccc(S(N)(=O)=O)c1C | 100 | 1.1 | 8 | 1.1 | -8 | -7
Cc1ccc(SC(C)C(=O)Nc2c(C)n(C)n(-c3ccccc3)c2=O)cc1 (stereo not given) | 99 | 1 | . | 1 | . | 0
COc1cc(CNc2ccc(CNc3ncn[nH]3)cc2)ccc1OCc1ccccc1 | 129* | 1.3 | -7 | 1 | 7 | 1
O=C(Nc1cccnc1)c1ccc(-c2ccccc2)cc1 | 112 | 4* | -110 | 0.5 | 110 | 51*
CCOC(=O)c1[nH]cnc1N=Nc1c(O)ccc2ccccc12 | 99 | 1.1 | 52* | 0.9 | -52 | 8
c1ccc2sc(N3CCOCC3)nc2c1 | 117 | 1.3 | -29 | 0.9 | 29 | 9
O=C(CCC(=O)NC1CCCCC1)N/N=C/c1ccncc1 | 96 | 1.1 | 1 | 1 | -1 | 0
Cc1ccc(OC(=O)Nc2ccccc2)cc1 | 144* | 0.98 | -27 | 0.5 | 27 | 51*
CCOc1ccc(NC(=S)Nc2cc(OC)c(Cl)cc2OC)cc1 | 94 | 1 | 4 | 1 | -4 | -3
C=CCNC(=S)Nc1ccc(Br)cc1F | 92 | 1.2 | -11 | 1 | 11 | -3
N/N=C(\c1ccccc1)C12CN3CN(CN(C3)C1)C2 | 105 | 1 | 19 | 1 | -19 | 0
C=CCn1c(O)c(N=NC(=S)Nc2cccc(C)c2)c2ccccc21 | 99 | 0.91 | 66* | 1 | -66 | 0
CN1C(=O)/C(=C2\SC(N)=NC2=O)c2ccccc21 | 103 | 1.2 | -4 | 1 | 4 | 2
CC1(C)CCCC(C)(C)N1CC(O)COCCOc1ccc(Br)cc1 (stereo not given) | 102 | 1.1 | -4 | 1 | 4 | 4
NC(=O)c1c(NC(=S)Nc2ccccc2)sc2c1CCCC2 | 132* | 1.7 | -7 | 1 | 7 | 2
CCCCC(=O)NC(c1cccs1)c1cc(Cl)c2cccnc2c1O (stereo not given) | 89 | 0.7 | 72* | 1 | -72 | -4
Oc1ccc(-c2csc(Nc3ncccn3)n2)cc1O | 133* | 12* | 31 | 0.5 | -31 | 53*
Cc1cc(Nc2ccc(F)cc2F)n2nc(C)nc2n1 | 96 | 1.1 | 26 | 1 | -27 | 0
CC1(C)CC(=O)C2=C(C1)Oc1nc3ccccc3cc1C2C(C#N)C#N (stereo not given) | 88 | 1.4 | -19 | 1 | 19 | -4
O=C1NC(=O)/C(=C/c2ccc(O)cc2)S1 | 130* | 1.9 | -17 | 0.7 | 17 | 27
SMILES | STAT1 activator | NF-kB neuron act | APP 5UTR inh | FLuc stim CS | APP 5'UTR act | FLuc inh counter
O=C(CSc1nc(C2CCCCC2)n(-c2ccccc2)n1)NCC(F)(F)F | 87 | 1.1 | -6 | 1 | 6 | 1
CC(C)CN1C(=O)c2ccc(NC(=O)c3ccco3)cc2C1=O | 130* | 1.1 | -9 | 0.8 | 9 | 21
O=c1c(Cl)c(Cl)cnn1Cc1nnc(-c2ccccc2Br)o1 | 94 | 0.19 | 94* | 1 | -94 | -1
Cc1cc(C(=O)Cn2nnc3ccccc3c2=O)c(C)n1Cc1cccs1 | 82 | 1 | -223 | 0.2 | 223* | 80*
COC(=O)c1ccc(OCC(=O)Nc2nn(-c3ccccc3)nc2C(N)=O)cc1 | 100 | 0.67 | -13 | 1 | 40 | 5
CCc1nc(Sc2nc(C)cc(C)n2)c2oc3ccccc3c2n1 | 92 | 4.3* | . | 1.1 | . | -6
Cc1ccc(NC2Nc3cc(C)nn3S2)c(C)c1 (stereo not given) | 142* | 2.7 | -62 | 0.8 | 62 | 20
CC(C)c1ccc2c(c1)C1(NN=C(c3ccccc3)S1)C(=O)N2 (stereo not given) | 129* | 1.7 | -133 | 1 | 133 | 3
CN1CCN(CCCC(=O)c2ccc(C3CCCC3)cc2)CC1 | 98 | 1.2 | 6 | 1 | -6 | 0
Fc1ccccc1/C=C/c1ccc2ccccc2n1 | 96 | 6.7* | -196 | 0.1 | 196* | 87*
Cc1ccc(Nc2nc(NCc3ccco3)c3ccccc3n2)cc1 | 93 | 0.61 | -34 | 0.9 | 35 | 6
COc1ccc(/C=N/N=C2/CC(C)(C)Cc3n[nH]c(=O)cc32)cc1 | 108 | 1.2 | -17 | 1 | 17 | -1
c1ccc(Oc2ccc3ccccc3n2)cc1 | 136* | 1.3 | -28 | 0.9 | 28 | 8
COc1cc(SC)ccc1C(=O)Nc1ccc2c(c1)OCCO2 | 130* | 4.6* | -155 | 0.2 | 155* | 83*
COc1cccc(NC(=O)c2cc(CN3C(=O)c4ccccc4C3=O)ccc2OC)c1 | 98 | 1.2 | -27 | 1 | 27 | -5
CCOc1ccc(C(=O)Nc2ccc(NC(=S)NC(=O)CC)cc2)cc1Cl | 96 | 1.3 | -6 | 1 | 6 | -4
CCOC(=O)Cc1cc(=O)n2[nH]c(-c3ccccc3)cc2n1 | 94 | 1.4 | -9 | 0.8 | 9 | 20
COc1ccc(/C=C\c2nc(=O)c3ccccc3o2)cc1 | 100 | 7.3* | -127 | 0.1 | 127 | 93*
O=C(N/N=C/c1cc2c3c(c1O)CCCN3CCC2)c1ccccc1O | 106 | 1 | 85* | 1 | -85 | 2
CCCCCCCC(=O)NC(Nc1ccc(S(N)(=O)=O)cc1)C(Cl)(Cl)Cl (stereo not given) | 98 | 0.66 | 2 | 1 | -2 | -3
Cc1cc(C(=O)N2CCc3c([nH]c4ccccc34)C2c2cccc(Cl)c2)nn1C (stereo not given) | 99 | 0.8 | 6 | 1 | -6 | -1
COc1ccc(N2CCN(C(=O)Nc3ccccc3C)CC2)cc1 | 97 | 1.1 | -2 | 1.1 | 3 | -8
O=C(Nc1ccccc1)c1ccc(CSc2ccccn2)cc1 | 133* | 3.3 | -197 | 0.7 | 197* | 34
Cc1cccn2c(=O)c3cc(C#N)c(=N)n(CCN4CCOCC4)c3nc12 | 106 | 1.2 | 47* | 1 | -47 | -2
Cc1cc(NC(=O)CCNS(=O)(=O)c2cc(Br)cnc2N)ccc1Br | 101 | 0.92 | -3 | 1.1 | 3 | -6
CCOC(=O)CS(=O)(=O)c1nc(-c2ccccc2)cc(C(F)(F)F)n1 | 66 | 1.2 | 57* | 1.1 | -57 | -5
